Assay results reported in ChEMBL document CHEMBL3400019, “Pheophorbide-a conjugates with cancer-targeting moieties for targeted photodynamic cancer therapy” (Bioorg Med Chem, 2015).
Activity calls are given as the source filed them. The rule behind the calls is not given here. Residues, ends and D or L forms follow the SMILES beside them.

How the values were obtained:
[1] = system: A549; assay: Cellular uptake in folate receptor-negative human A549 cells at 2 uM after 1 hr by confocal microscopy; format: ADME, cell-based; conditions: a549, 0.5 h, in the assay text read “after 0.5 hr” for “after 1 hr”
In short: (§1)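 Cells plated on slide dishes overnight (A549 in DMEM, others in RPMI 1640, 10% FBS, 37 °C, 5% CO2); conjugate added to medium at 2 µM, incubated (time per line), washed three times with PBS, imaged by confocal microscopy; excitation 440 nm, emission 655–755 nm.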

[2] = system: A549; assay: Phototoxicity against folate receptor-negative human A549 cells at 0.1 to 2 uM incubated for 2 hrs followed by 1.25 J/cm'2 light irradiation from red light emitting diode for 24 hrs by MTT assay; format: functional, cell-based
In short: (§2)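 Cells seeded at 1 × 10^5 cells/mL overnight, PBS-washed, incubated 2 h in serum-free medium with photosensitizer (from 1 mM DMSO stock); medium removed, irradiated 1.25 J/cm2 red LED (613–645 nm). After 24 h, MTT (5 mg/mL stock) 3 h at 37 °C, formazan dissolved in 0.04 M HCl/isopropanol, OD 570 nm; background-subtracted, % of control; mean ± SD, three experiments.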

[3] = system: KB; assay: Phototoxicity against human KB cells overexpressing folate receptor at 0.1 to 2 uM incubated for 2 hrs followed by 1.25 J/cm'2 light irradiation from red light emitting diode for 24 hrs by MTT assay; format: functional, cell-based; in short: as §2
[4] = Cellular uptake in human KB cells overexpressing folate receptor at 2 uM after 1 hr by confocal microscopy; format: ADME, cell-based; conditions: 0.5 h, in the assay text read “after 0.5 hr” for “after 1 hr”; in short: as §1
[5] = Cellular uptake in human U87MG cells overexpressing alphaVbeta3 at 2 uM after 1 hr by confocal microscopy; format: ADME, cell-based; conditions: u-87mg atcc; in short: as §1
[6] = system: A549; assay: Cellular uptake in alphaVbeta3-negative human A549 cells at 2 uM after 1 hr by confocal microscopy; format: ADME, cell-based; conditions: a549, 1 h; in short: as §1
[7] = system: U-87MG ATCC; assay: Phototoxicity against human U87MG cells overexpressing alphaVbeta3 at 0.1 to 2 uM incubated for 2 hrs followed by 1.25 J/cm'2 light irradiation from red light emitting diode for 24 hrs by MTT assay; format: functional, cell-based; in short: as §2
[8] = system: A549; assay: Phototoxicity against alphaVbeta3-negative human A549 cells at 0.1 to 2 uM incubated for 2 hrs followed by 1.25 J/cm'2 light irradiation from red light emitting diode for 24 hrs by MTT assay; format: functional, cell-based; in short: as §2
[9] = Cellular uptake in LHRH receptor-negative human SKOV3 cells at 2 uM after 1.5 hr by confocal microscopy; conditions: sk-ov-3, 1.5 h
[10] = system: MCF7; assay: Cellular uptake in human MCF7 cells overexpressing LHRH receptor at 2 uM after 1.5 hrs by confocal microscopy; format: ADME, cell-based; conditions: mcf7, 1.5 h; in short: as §1
[11] = system: SK-OV-3; assay: Phototoxicity against LHRH receptor-negative human SKOV3 cells at 0.1 to 2 uM incubated for 2 hrs followed by 1.25 J/cm'2 light irradiation from red light emitting diode for 24 hrs by MTT assay; format: functional, cell-based; in short: as §2
[12] = system: MCF7; assay: Phototoxicity against human MCF7 cells overexpressing LHRH receptor at 0.1 to 2 uM incubated for 2 hrs followed by 1.25 J/cm'2 light irradiation from red light emitting diode for 24 hrs by MTT assay; format: functional, cell-based; in short: as §2
[13] = system: FaDu; assay: Induction of apoptosis in human FADU cells overexpressing alphaVbeta6 assessed as condensation and the fragmentation of nuclear structure at 1 uM incubated for 1 hr prior to 1.25 J/cm'2 light irradiation from red light emitting diode measured after 24 hrs by DAPI staining-based conventional fluorescence microscopy relative to control; format: functional, cell-based
In short: (§3)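 A549 and FaDu seeded 5 × 10^5 cells/well, PDT (1 h conjugate, 1.25 J/cm2 red LED, 613–645 nm), 24 h; fixed in 4% paraformaldehyde, stained with 1 µg/mL DAPI 5 min dark at rt, washed ice-cold PBS, nuclear chromatin changes viewed by fluorescence microscopy (×400).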

[14] = system: A549; assay: Induction of apoptosis in alphaVbeta6-negative human A549 cells assessed as PARP cleavage at 0.1 to 1 uM incubated for 1 hr prior to 1.25 J/cm'2 light irradiation from red light emitting diode measured after 24 hrs by Western blotting analysis relative to control; format: functional, cell-based
In short: (§4)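 A549 and FaDu seeded 2 × 10^5 cells/well, given PDT (1 h conjugate, 1.25 J/cm2 red LED, 613–645 nm, 35 mW/cm2 at 635 nm peak), then 24 h incubation; lysed, equal protein by SDS–PAGE, PVDF transfer, antibody immunoblot for PARP cleavage, procaspase-3, Bcl-2, Bax.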

[15] = system: A549; assay: Induction of apoptosis in alphaVbeta6-negative human A549 cells assessed as cell rounding at 1 uM incubated for 1 hr prior to 1.25 J/cm'2 light irradiation from red light emitting diode measured after 24 hrs by DAPI staining-based conventional fluorescence microscopy relative to control; format: functional
[16] = system: FaDu; assay: Induction of apoptosis in human FADU cells overexpressing alphaVbeta6 assessed as decrease in procaspase-3 expression at 0.1 to 1 uM incubated for 1 hr prior to 1.25 J/cm'2 light irradiation from red light emitting diode measured after 24 hrs by Western blotting analysis relative to control
[17] = system: A549; assay: Phototoxicity against alphaVbeta6-negative human A549 cells at 0.1 to 2 uM incubated for 2 hrs followed by 1.25 J/cm'2 light irradiation from red light emitting diode for 24 hrs by MTT assay; format: functional, cell-based; in short: as §2
[18] = system: FaDu; assay: Induction of apoptosis in human FADU cells overexpressing alphaVbeta6 assessed as increase in apoptotic cell death incubated for 1 hr prior to 1.25 J/cm'2 light irradiation from red light emitting diode measured after 24 hrs by Annexin V-FITC/propidium iodide staining-based flow cytometry relative to control; format: functional
In short: (§5)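 Cells seeded 5 × 10^5 per plate and given photodynamic treatment as in the viability assay: conjugate in serum-free medium, then red LED light (613–645 nm) at 1.25 J/cm2. Harvested 24 h later and washed in cold PBS. Stained 15 min at rt with saturating Annexin V-FITC and PI in HEPES binding buffer (10 mM HEPES, 140 mM NaCl, 2.5 mM CaCl2, pH 7.4). Read by flow cytometry against control.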

[19] = system: A549; assay: Induction of apoptosis in alphaVbeta6-negative human A549 cells assessed as increase in apoptotic cell death incubated for 1 hr prior to 1.25 J/cm'2 light irradiation from red light emitting diode measured after 24 hrs by Annexin V-FITC/propidium iodide staining-based flow cytometry relative to control; format: functional; in short: as §5
[20] = system: FaDu; assay: Induction of apoptosis in human FADU cells overexpressing alphaVbeta6 assessed as decrease in cell density at 1 uM incubated for 1 hr prior to 1.25 J/cm'2 light irradiation from red light emitting diode measured after 24 hrs by DAPI staining-based conventional fluorescence microscopy relative to control; format: functional
[21] = system: FaDu; assay: Induction of apoptosis in human FADU cells overexpressing alphaVbeta6 assessed as reduction in Bcl-2 expression at 0.1 to 1 uM incubated for 1 hr prior to 1.25 J/cm'2 light irradiation from red light emitting diode measured after 24 hrs by Western blotting analysis relative to control; format: functional, cell-based; in short: as §4
[22] = system: FaDu; assay: Induction of apoptosis in human FADU cells overexpressing alphaVbeta6 assessed as cellular shrinkage at 1 uM incubated for 1 hr prior to 1.25 J/cm'2 light irradiation from red light emitting diode measured after 24 hrs by DAPI staining-based conventional fluorescence microscopy relative to control; format: functional, cell-based
[23] = system: A549; assay: Induction of apoptosis in alphaVbeta6-negative human A549 cells assessed as decrease in cell density at 1 uM incubated for 1 hr prior to 1.25 J/cm'2 light irradiation from red light emitting diode measured after 24 hrs by DAPI staining-based conventional fluorescence microscopy relative to control; format: functional
[24] = system: FaDu; assay: Induction of apoptosis in human FADU cells overexpressing alphaVbeta6 assessed as cell rounding at 1 uM incubated for 1 hr prior to 1.25 J/cm'2 light irradiation from red light emitting diode measured after 24 hrs by DAPI staining-based conventional fluorescence microscopy relative to control; format: functional
[25] = system: A549; assay: Induction of apoptosis in alphaVbeta6-negative human A549 cells assessed as condensation and the fragmentation of nuclear structure at 1 uM incubated for 1 hr prior to 1.25 J/cm'2 light irradiation from red light emitting diode measured after 24 hrs by DAPI staining-based conventional fluorescence microscopy relative to control; format: functional, cell-based; in short: as §3
[26] = system: FaDu; assay: Cellular uptake in human FADU cells overexpressing alphaVbeta6 at 2 uM after 1 hr by confocal microscopy; format: ADME, cell-based; in short: as §1
[27] = system: FaDu; assay: Induction of apoptosis in human FADU cells overexpressing alphaVbeta6 assessed as PARP cleavage at 0.1 to 1 uM incubated for 1 hr prior to 1.25 J/cm'2 light irradiation from red light emitting diode measured after 24 hrs by Western blotting analysis relative to control; format: functional, cell-based; in short: as §4
[28] = system: FaDu; assay: Phototoxicity against human FADU cells overexpressing alphaVbeta6 at 0.1 to 2 uM incubated for 2 hrs followed by 1.25 J/cm'2 light irradiation from red light emitting diode for 24 hrs by MTT assay; format: functional, cell-based; in short: as §2
[29] = system: A549; assay: Induction of apoptosis in alphaVbeta6-negative human A549 cells assessed as cellular shrinkage at 1 uM incubated for 1 hr prior to 1.25 J/cm'2 light irradiation from red light emitting diode measured after 24 hrs by DAPI staining-based conventional fluorescence microscopy relative to control; format: functional, cell-based
[30] = system: FaDu; assay: Induction of apoptosis in human FADU cells overexpressing alphaVbeta6 assessed as increase in Bax expression at 0.1 to 1 uM incubated for 1 hr prior to 1.25 J/cm'2 light irradiation from red light emitting diode measured after 24 hrs by Western blotting analysis relative to control; format: functional, cell-based; in short: as §4
[31] = system: A549; assay: Cellular uptake in alphaVbeta6-negative human A549 cells at 2 uM after 1 hr by confocal microscopy; format: ADME, cell-based; conditions: a549, 1 h; in short: as §1

SMILES: C=Cc1c(C)c2cc3nc(c4c5[nH]c(cc6nc(cc1[nH]2)C(C)=C6CC)c(C)c5C(=O)[C@@H]4C(=O)OC)[C@@H](CCC(=O)NCCOCCOCCNC(=O)CCC(NC(=O)c1ccc(NCc2cnc4nc(N)[nH]c(=O)c4n2)cc1)C(=O)O)[C@@H]3C (some centres not stated)
- Drug uptake [1]: Not Active
- Activity [2]: inactive
- Activity [3]: Active
- Drug uptake [4]: Active

SMILES: C=Cc1c(C)c2cc3nc(c4c5[nH]c(cc6nc(cc1[nH]2)C(C)=C6CC)c(C)c5C(=O)[C@@H]4C(=O)OC)[C@@H](CCC(=O)NCCCC(=O)NCCCC[C@H]1NC(=O)[C@@H](Cc2ccccc2)NC(=O)[C@H](CC(=O)O)NC(=O)CNC(=O)[C@H](CCCNC(=N)N)NC1=O)[C@@H]3C
- Drug uptake [5]: Active
- Drug uptake [6]: Not Active
- Activity [7]: Active
- Activity [8]: inactive

SMILES: C=Cc1c(C)c2cc3nc(c4c5[nH]c(cc6nc(cc1[nH]2)C(C)=C6CC)c(C)c5C(=O)[C@@H]4C(=O)OC)[C@@H](CCC(=O)NCCCC(=O)OC[C@H](NC(=O)[C@H](Cc1c[nH]c2ccccc12)NC(=O)[C@H](Cc1cnc[nH]1)NC(=O)[C@@H]1CCC(=O)N1)C(=O)N[C@@H](Cc1ccc(O)cc1)C(=O)N[C@H](CC(C)C)C(=O)N[C@@H](CC(C)C)C(=O)N[C@@H](CCCNC(=N)N)C(=O)N1CCC[C@H]1C(=O)NCC)[C@@H]3C
- Drug uptake [9]: Not Active
- Drug uptake [10]: Active

SMILES: C=Cc1c(C)c2cc3nc(c4c5[nH]c(cc6nc(cc1[nH]2)C(C)=C6CC)c(C)c5C(=O)[C@@H]4C(=O)OC)[C@@H](CCC(=O)NCCCC(=O)OC[C@H](NC(=O)[C@@H](Cc1c[nH]c2ccccc12)NC(=O)[C@H](Cc1cnc[nH]1)NC(=O)[C@@H]1CCC(=O)N1)C(=O)N[C@@H](Cc1ccc(O)cc1)C(=O)N[C@H](CC(C)C)C(=O)N[C@@H](CC(C)C)C(=O)N[C@@H](CCCNC(=N)N)C(=O)N1CCC[C@H]1C(=O)NCC)[C@@H]3C
- Activity [11]: inactive
- Activity [12]: Active

SMILES: [H][C@]12CSSC[C@]([H])(NC1=O)C(=O)N[C@@H](CCCNC(=N)N)C(=O)NCC(=O)N[C@@H](CC(=O)NCCCNC(=O)CC[C@@H]1c3nc(cc4[nH]c(cc5nc(cc6[nH]c7c(c6C)C(=O)[C@H](C(=O)OC)c37)C(CC)=C5C)c(C=C)c4C)[C@H]1C)C(=O)N[C@@H](CC(C)C)C(=O)N[C@@H](C)C(=O)N[C@@H](CO)C(=O)N[C@@H](CC(C)C)C(=O)N2 (HELM PEPTIDE1{R.G.D.L.A.S.L.C.C}|CHEM1{[C=Cc1c(C)c2cc3nc(c4c5[nH]c(cc6nc(cc1[nH]2)C(C)=C6CC)c(C)c5C(=O)[C@@H]4C(=O)OC)[C@@H](CCC(=O)NCCCN[*:1])[C@@H]3C]}$PEPTIDE1,CHEM1,3:R3-1:R1|PEPTIDE1,PEPTIDE1,8:R3-9:R3|PEPTIDE1,PEPTIDE1,1:R1-9:R2$$$V2.0)
- Activity [13]: Active
- Activity [14]: inactive
- Activity [15]: inactive
- Activity [16]: Active
- Activity [17]: inactive
- Activity [18]: Dose-dependent effect
- Activity ([18]; record 2): 31.4%
- Activity [19]: 19.8%
- Activity [20]: Active
- Activity [21]: Active
- Activity [22]: Active
- Activity [23]: inactive
- Activity [24]: Active
- Activity [25]: inactive
- Drug uptake [26]: Active
- Activity [27]: Active
- Activity [28]: Active
- Activity [29]: inactive
- Activity [30]: Active
- Drug uptake [31]: Not Active
